Broadly, the Ki is a measure of affinity in units of concentration, obtained from inhibition or displacement. Lower therefore signals a stronger hold on the target.

A value given as a limit tells only on which side of the number the result lay.

For six compounds, Ki results are on record in BindingDB's records for doi:10.1021/jm200203f (Washington University, 2011).

In test [1] the target is Sigma non-opioid intracellular receptor 1 (Cavia porcellus, UniProt Q60492). As to the kind of experiment: Displacement of (+)-[3H]pentazocine from sigma 1 receptor in guinea pig brain membrane homogenates after 90 mins by liquid scintillation counting.
Chain of Sigma non-opioid intracellular receptor 1 (Q60492 whole entry): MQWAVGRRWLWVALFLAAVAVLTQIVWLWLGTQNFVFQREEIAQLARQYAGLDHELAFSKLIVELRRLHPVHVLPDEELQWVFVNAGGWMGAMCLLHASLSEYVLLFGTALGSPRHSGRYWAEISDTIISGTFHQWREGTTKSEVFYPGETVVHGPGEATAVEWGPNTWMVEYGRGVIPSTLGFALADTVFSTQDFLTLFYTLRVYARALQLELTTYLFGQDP
For test [2], the target named is T1, Vesicular acetylcholine transporter (Homo sapiens, UniProt Q16572).
T1 sequence (Q16572 whole entry): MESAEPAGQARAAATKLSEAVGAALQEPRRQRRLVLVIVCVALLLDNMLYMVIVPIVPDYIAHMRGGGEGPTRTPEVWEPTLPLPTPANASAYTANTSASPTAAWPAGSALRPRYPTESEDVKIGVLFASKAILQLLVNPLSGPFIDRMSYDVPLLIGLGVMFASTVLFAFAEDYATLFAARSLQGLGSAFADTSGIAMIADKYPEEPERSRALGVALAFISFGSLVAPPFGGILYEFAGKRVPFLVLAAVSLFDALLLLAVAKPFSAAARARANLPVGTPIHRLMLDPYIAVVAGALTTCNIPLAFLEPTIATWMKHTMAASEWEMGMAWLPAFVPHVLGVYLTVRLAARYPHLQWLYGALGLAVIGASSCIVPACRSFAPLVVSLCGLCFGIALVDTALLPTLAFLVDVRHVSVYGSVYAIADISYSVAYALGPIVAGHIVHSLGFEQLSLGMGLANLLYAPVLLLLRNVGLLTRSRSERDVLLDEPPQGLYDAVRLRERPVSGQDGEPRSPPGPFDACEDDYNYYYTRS
The test is described as follows: Displacement of (-)-[3H]vesamicol from human VAChT expressed in rat PC12 A123.7 cells after 20 hrs.

The target in the next test is D(2) dopamine receptor (Homo sapiens, UniProt P14416). As to the kind of experiment: Displacement of [125I]IABN from human dopamine D2 long receptor expressed in HEK293 cells after 60 mins by gamma counting.
Chain of D(2) dopamine receptor (P14416 whole entry): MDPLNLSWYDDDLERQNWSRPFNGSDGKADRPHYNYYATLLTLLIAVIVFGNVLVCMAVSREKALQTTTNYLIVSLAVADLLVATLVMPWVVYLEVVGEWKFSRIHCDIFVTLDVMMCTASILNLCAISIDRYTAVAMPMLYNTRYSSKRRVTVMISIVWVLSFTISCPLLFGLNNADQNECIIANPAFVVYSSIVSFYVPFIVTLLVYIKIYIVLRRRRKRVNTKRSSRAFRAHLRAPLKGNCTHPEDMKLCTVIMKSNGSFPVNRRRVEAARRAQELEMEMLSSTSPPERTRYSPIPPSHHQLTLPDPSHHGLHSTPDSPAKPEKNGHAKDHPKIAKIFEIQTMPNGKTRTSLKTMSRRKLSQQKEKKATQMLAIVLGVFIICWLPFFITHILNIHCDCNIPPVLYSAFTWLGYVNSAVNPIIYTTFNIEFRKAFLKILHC
The target of another test is D(3) dopamine receptor (Homo sapiens, UniProt P35462). As to the kind of experiment: Displacement of [125I]IABN from human dopamine D3 receptor expressed in HEK293 cells after 60 mins by gamma counting.
Chain of D(3) dopamine receptor (P35462 as listed by the source): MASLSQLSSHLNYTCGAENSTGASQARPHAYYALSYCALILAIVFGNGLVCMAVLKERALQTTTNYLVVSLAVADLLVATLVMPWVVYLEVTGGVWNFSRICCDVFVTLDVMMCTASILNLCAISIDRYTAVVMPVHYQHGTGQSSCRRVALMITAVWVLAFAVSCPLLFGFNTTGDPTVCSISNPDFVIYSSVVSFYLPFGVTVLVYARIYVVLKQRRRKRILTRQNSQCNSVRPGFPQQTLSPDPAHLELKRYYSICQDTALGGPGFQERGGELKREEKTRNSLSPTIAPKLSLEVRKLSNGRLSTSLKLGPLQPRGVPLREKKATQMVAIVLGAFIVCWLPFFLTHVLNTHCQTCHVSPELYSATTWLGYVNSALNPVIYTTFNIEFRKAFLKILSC
Test [3] addresses T2, 5-hydroxytryptamine receptor 1A (Homo sapiens, UniProt P08908).
T2 sequence (P08908 whole entry): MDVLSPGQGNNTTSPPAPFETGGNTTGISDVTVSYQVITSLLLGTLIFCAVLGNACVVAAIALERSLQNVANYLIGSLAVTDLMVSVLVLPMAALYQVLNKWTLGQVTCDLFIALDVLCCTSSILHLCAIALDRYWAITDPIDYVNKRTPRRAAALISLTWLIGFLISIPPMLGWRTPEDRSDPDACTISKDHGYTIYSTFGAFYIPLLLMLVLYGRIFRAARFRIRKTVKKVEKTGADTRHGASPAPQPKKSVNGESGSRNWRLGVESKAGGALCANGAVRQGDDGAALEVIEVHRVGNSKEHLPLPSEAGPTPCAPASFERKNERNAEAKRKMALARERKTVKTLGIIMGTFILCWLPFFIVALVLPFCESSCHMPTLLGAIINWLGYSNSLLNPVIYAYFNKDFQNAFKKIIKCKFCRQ
As to the kind of experiment: Displacement of [3H]8-OH-DPAT from human 5HT1A receptor after 60 mins by liquid scintillation counting. The gist of the method:
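Inhibitor spanned 0.1 nM–10 µM or 0.01 nM–1 µM; 10 µM WAY-100635 defined nonspecific binding. Cold wash, filtration, scintillation counting; IC50 by nonlinear regression.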
Background: Loss of bound radioactivity is the signal in a displacement assay; it reports binding, not function.

For the compound `COc1ccc(C(=O)C2CCN([C@H]3CN(Cc4cccnc4)CC[C@@H]3O)CC2)cc1`, the Ki stood at 2.23 µM in test [1] and 0.107 µM in test [2].
As for `COc1ccc(C(=O)C2CCN([C@H]3CCN(Cc4ccc(F)cc4)C[C@@H]3O)CC2)cc1`, the Ki at D(2) dopamine receptor was 1.49 µM; on D(3) dopamine receptor, greater than 15 µM.
As for `O=C(c1ccc(F)cc1)C1CCN([C@H]2CCN(C(=O)c3ccc(F)cc3)C[C@@H]2O)CC1`, the results for the Ki in test [1] and in test [2] were 3.14 µM and 3.6 µM, respectively.
On the same counts, the results for `O=C(c1ccc(F)cc1)C1CCN([C@H]2CN(Cc3cccnc3)CC[C@@H]2O)CC1` are 1.16 µM and 0.237 µM.
On the same counts, the results for `COc1ccc(C(=O)C2CCN([C@H]3CN(Cc4ccccc4)CC[C@@H]3O)CC2)cc1` are 0.208 µM and 0.036 µM.
As for `O=C(c1ccc(F)cc1)C1CCN([C@H]2CCN(Cc3ccc(F)cc3)C[C@@H]2O)CC1`, the Ki on D(2) dopamine receptor is 1.35 µM; on D(3) dopamine receptor, greater than 20 µM; in test [3], 2.54 µM; in test [1], 0.00048 µM.
